Format in all cases: functional
Assay [1] relates to Mycobacterium tuberculosis. The assay can be described thus: Ratio of MIC for PA-824 to compound MIC for Mycobacterium tuberculosis H37Rv ATCC 27294 harboring pFCA-lux AB gene measured under aerobic condition after 8 days by luminescence analysis.
The subject of assay [2] is Mycobacterium tuberculosis. The assay can be described thus: Antimicrobial activity against Mycobacterium tuberculosis H37Rv ATCC 27294 harboring pFCA-lux AB gene measured under aerobic condition after 8 days by luminescence analysis. The settings on record: H37Rv ATCC 27294, 192 h. A digest of the protocol: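 MABA: replicating M. tb H37Rv exposed to compound aerobically for 8 days. […] Mean of at least two independent determinations ± SD.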

For assay [3], the system named is Mycobacterium tuberculosis. Briefly: Antimicrobial activity against Mycobacterium tuberculosis H37Rv ATCC 27294 harboring pFCA-lux AB gene measured under anaerobic condition after 11 days by luminescence analysis. The settings on record: H37Rv ATCC 27294, 264 h. A digest of the protocol:
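LORA: luminescence-based low-oxygen-recovery assay on nonreplicating M. tb, 11-day anaerobic exposure. MIC is the mean of at least two independent determinations ± SD.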

≈ marks a conversion by molar mass, not a printed value.

Take `O=C(Nc1ccc(OC(F)(F)F)cc1)O[C@@H]1COc2nc([N+](=O)[O-])cn2C1`: the Ratio in assay [1] turned out to be 4. Besides, the MIC is 0.12 µM (≈ 0.0466 µg/mL) in assay [2] and 2.7 µM (≈ 1.05 µg/mL) in assay [3].

On to `O=C(Nc1ccc(-c2ccc(F)nc2)cc1)O[C@@H]1COc2nc([N+](=O)[O-])cn2C1`, for which the minimum inhibitory concentration (MIC) is 0.13 µM (≈ 0.0519 µg/mL) in assay [2] and 4.3 µM (≈ 1.72 µg/mL) in assay [3].

Turning to `CN(C(=O)c1ccccc1OC(F)(F)F)[C@@H]1COc2nc([N+](=O)[O-])cn2C1`, the MIC in assay [2] is 45 µM (≈ 17.4 µg/mL); in assay [3], > 64 µM.

As for `O=C(Nc1ccc(-c2ccc(OC(F)(F)F)cc2)cc1)O[C@@H]1COc2nc([N+](=O)[O-])cn2C1`, the MIC in assay [2] was 0.05 µM (≈ 0.0232 µg/mL); in assay [3], > 32 µM.

Regarding `O=C(Nc1cccc(-c2ccc(OC(F)(F)F)cc2)c1)N[C@@H]1COc2nc([N+](=O)[O-])cn2C1`, the figures for the MIC in assay [2] and in assay [3] were 0.25 µM (≈ 0.116 µg/mL) and 5.8 µM (≈ 2.69 µg/mL), respectively.

Consider `O=C(Nc1ccc(OC(F)(F)F)cc1)N[C@@H]1COc2nc([N+](=O)[O-])cn2C1`, for which the MIC in assay [2] turned out to be 0.23 µM (≈ 0.0891 µg/mL); in assay [3] it was 4.2 µM (≈ 1.63 µg/mL).

With `O=C(N[C@@H]1COc2nc([N+](=O)[O-])cn2C1)c1cccc(OC(F)(F)F)c1`, the MIC in assay [2] was 4.9 µM (≈ 1.82 µg/mL); in assay [3], > 64 µM.

With `CN(C(=O)N(C)[C@@H]1COc2nc([N+](=O)[O-])cn2C1)c1ccc(OC(F)(F)F)cc1`, the MIC in assay [2] was 12 µM (≈ 4.98 µg/mL); in assay [3], > 64 µM.

Turning to `O=C(Nc1ccc(-c2ccnc(C(F)(F)F)c2)cc1)O[C@@H]1COc2nc([N+](=O)[O-])cn2C1`, the MIC was found to be 0.75 µM (≈ 0.337 µg/mL) in assay [2] and 6.2 µM (≈ 2.79 µg/mL) in assay [3].

`O=C(CN[C@@H]1COc2nc([N+](=O)[O-])cn2C1)c1ccc(OC(F)(F)F)cc1`: the MIC in assay [2] is 7.6 µM (≈ 2.94 µg/mL); in assay [3], > 64 µM.

Consider `O=[N+]([O-])c1cn2c(n1)OC[C@@H](OCc1ccccc1OC(F)(F)F)C2`, for which the MIC worked out at 1.8 µM (≈ 0.647 µg/mL) in assay [2] and 8.6 µM (≈ 3.09 µg/mL) in assay [3].

Take `O=C(NCc1ccc(-c2ccc(F)cc2)cc1)N[C@@H]1COc2nc([N+](=O)[O-])cn2C1`: the MIC was 0.11 µM (≈ 0.0453 µg/mL) in assay [2] and 26 µM (≈ 10.7 µg/mL) in assay [3].

Consider `O=C(N[C@@H]1COc2nc([N+](=O)[O-])cn2C1)OCc1ccc(OC(F)(F)F)cc1`, for which the MIC is 0.15 µM (≈ 0.0603 µg/mL) in assay [2] and 11 µM (≈ 4.43 µg/mL) in assay [3].

On to `O=[N+]([O-])c1cn2c(n1)OC[C@@H](NC(=S)Nc1ccc(OC(F)(F)F)cc1)C2`, for which the MIC in assay [2] was 8 µM (≈ 3.23 µg/mL); in assay [3] it was > 64 µM.

Take `O=C(O[C@@H]1COc2nc([N+](=O)[O-])cn2C1)N1CCN(c2ccc(OC(F)(F)F)cc2)CC1`: the MIC worked out at 0.033 µM (≈ 0.0151 µg/mL) in assay [2] and 1.1 µM (≈ 0.503 µg/mL) in assay [3].

As to `CN([C@@H]1COc2nc([N+](=O)[O-])cn2C1)S(=O)(=O)c1cccc(OC(F)(F)F)c1`, the MIC in assay [2] was determined as 12 µM (≈ 5.07 µg/mL); in assay [3], 64 µM (≈ 27 µg/mL).

`O=C(Nc1cccc(-c2ccc(F)cc2)c1)N[C@@H]1COc2nc([N+](=O)[O-])cn2C1`: the results for the MIC in assay [2] and in assay [3] were 0.03 µM (≈ 0.0119 µg/mL) and 3.8 µM (≈ 1.51 µg/mL), respectively.

Turning to `O=C(Nc1ccc(-c2ccc(C(F)(F)F)cc2)cc1)N[C@@H]1COc2nc([N+](=O)[O-])cn2C1`, the results for the MIC in assay [2] and in assay [3] were 0.19 µM (≈ 0.085 µg/mL) and > 32 µM, respectively.

`O=C(NCc1ccc(-c2ccc(OC(F)(F)F)cc2)cc1)O[C@@H]1COc2nc([N+](=O)[O-])cn2C1`: the values for the MIC in assay [2] and in assay [3] were 0.52 µM (≈ 0.249 µg/mL) and 2.4 µM (≈ 1.15 µg/mL), respectively.

On to `O=C(Cc1ccc(-c2ccc(C(F)(F)F)nc2)cc1)N[C@@H]1COc2nc([N+](=O)[O-])cn2C1`, for which the MIC in assay [2] is 0.46 µM (≈ 0.206 µg/mL); in assay [3] it was > 32 µM.

On to `O=C(Cc1ccc(OC(F)(F)F)cc1)N[C@@H]1COc2nc([N+](=O)[O-])cn2C1`, for which the MIC in assay [2] worked out at 0.27 µM (≈ 0.104 µg/mL); in assay [3], 21 µM (≈ 8.11 µg/mL).

In the case of `O=C(Cc1ccc(-c2ccc(C(F)(F)F)cc2)cc1)N[C@@H]1COc2nc([N+](=O)[O-])cn2C1`, the MIC in assay [2] turned out to be 0.44 µM (≈ 0.196 µg/mL); in assay [3], 23 µM (≈ 10.3 µg/mL).
